For orientation: pKi means the Ki on a negative log10 scale, so that one unit is a factor of ten. Read a high pKi as a low Ki.

This assay can be described thus: Inhibition of Vibrio cholerae cytosolic carbonic anhydrase by stopped flow CO2 hydration assay. An outline of the steps: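 Stopped-flow measurement of the enzyme-catalysed CO2 hydration activity; inhibition is reported as KI (nM).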

Molecules are shown by their SMILES. pKi: −log10 of the molar value.

`CC(=O)NC(CCCCNC(=O)OC(C)(C)C)C(=O)Nc1cccc(S(N)(=O)=O)c1` (stereo unspecified) had a pKi of 8.06. `CC(C)(C)OC(=O)NCCCC(=O)NCc1ccc(S(N)(=O)=O)cc1` gave a pKi of 8.21. For the compound `CC(C)(C)OC(=O)NCCCC(=O)NCCc1ccc(S(N)(=O)=O)cc1`, the negative logarithm of the Ki (pKi) is 6.52. In turn, `NCCCC(=O)NCc1ccc(S(N)(=O)=O)cc1` showed a pKi of 7.19. This pKi is 0.67 log units higher than that of the compound before. Take `NCCCC(=O)NCCc1ccc(S(N)(=O)=O)cc1`: the pKi is 7.11. `CC(C)(C)OC(=O)/N=C(\NCCCC(=O)NCc1ccc(S(N)(=O)=O)cc1)NC(=O)OC(C)(C)C` showed a pKi of 8.24.

For the compound `CC(C)(C)OC(=O)/N=C(\NCCCC(=O)NCCc1ccc(S(N)(=O)=O)cc1)NC(=O)OC(C)(C)C`, the pKi is 7.02. Compared with the last compound, the pKi is 1.22 log units lower. On to `N=C(N)NCCCC(=O)NCc1ccc(S(N)(=O)=O)cc1`, for which the pKi was 8.19. Under `N=C(N)NCCCC(=O)NCCc1ccc(S(N)(=O)=O)cc1` stands 7.54; under `CC(=O)NC(CCCCNC(=O)OC(C)(C)C)C(=O)NCc1ccc(S(N)(=O)=O)cc1` (stereo unspecified), 8.05; under `CC(=O)NC(CCCCNC(=O)OC(C)(C)C)C(=O)NCCc1ccc(S(N)(=O)=O)cc1` (stereo unspecified), 7.12. Compound `CC(=O)NC(CCCCN)C(=O)NCc1ccc(S(N)(=O)=O)cc1` (stereo unspecified) gave a pKi of 7.54. In the case of `CC(=O)NC(CCCCN)C(=O)NCCc1ccc(S(N)(=O)=O)cc1` (stereo unspecified), the pKi was 7.18. This pKi lies 0.36 log units lower than the previous one.

Compound `CC(=O)NC(CCCCN/C(=N/C(=O)OC(C)(C)C)NC(=O)OC(C)(C)C)C(=O)NCc1ccc(S(N)(=O)=O)cc1` (stereo unspecified) gave a pKi of 8.04. The compound `CC(=O)NC(CCCCN/C(=N/C(=O)OC(C)(C)C)NC(=O)OC(C)(C)C)C(=O)NCCc1ccc(S(N)(=O)=O)cc1` (stereo unspecified) had a pKi of 8.03. With `CC(=O)NC(CCCCNC(=N)N)C(=O)NCc1ccc(S(N)(=O)=O)cc1` (stereo unspecified), the pKi was 8.06. `CC(=O)NC(CCCCNC(=N)N)C(=O)NCCc1ccc(S(N)(=O)=O)cc1` (stereo unspecified) gave a pKi of 7.43. This pKi is 0.63 log units lower than that of the compound before.

In turn, `CC(C)(C)OC(=O)NCCCC(=O)Nc1cccc(S(N)(=O)=O)c1` had a pKi of 8.12. This pKi lies 0.69 log units higher than the previous one. In turn, `CC(C)(C)OC(=O)NCCCC(=O)Nc1ccc(S(N)(=O)=O)cc1` gave a pKi of 8.16. As for `COC(=O)C(CCCCNC(=O)OCc1ccccc1)NC(=O)c1ccc(S(N)(=O)=O)cc1` (stereo unspecified), the figure is 8.21; as for `CC(=O)Nc1nnc(S(N)(=O)=O)s1` [ACETAZOLAMIDE], […].

The record behind these values is ChEMBL document CHEMBL3352003, “Sulfonamides with Potent Inhibitory Action and Selectivity against the α-Carbonic Anhydrase from Vibrio cholerae” (ACS Med Chem Lett, 2014).
